Data on one compound can be found in ChEMBL document CHEMBL6182837, “Discovery and biological evaluation of nitrofuranyl-pyrazolopyrimidine hybrid conjugates as potent antimicrobial agents targeting Staphylococcus aureus and methicillin-resistant S. aureus” (RSC Med Chem, 2025).

As usually defined, the Cmax is the maximum level reached in the sampled fluid or tissue.

Data set [1] can be described thus: Cmax in male Balb/c mouse at 30 mg/kg, po by LC-MS/MS analysis. Type of data set: ADME, organism-based. The following applies: in vivo. The method, boiled down: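 Balb/c mice dosed 1 mg kg−1 intravenously or 30 mg kg−1 orally (2.5 mg kg−1 oral also given); plasma PK parameters derived.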
The subject of data set [2] is J774.A1. In words: Cytotoxicity against mouse J774.A1 cells up to 200 ug/ml incubated for 24 hrs by absorbance based assay.
Data set [3] has as its system Staphylococcus aureus. Description: Synergistic bactericidal activity against Staphylococcus aureus ATCC 29213 assessed as reduction in bacterial count at 0.02 ug/ml measured after 24 hrs in presence of vancomycin by time-kill assay. The class given is functional, organism-based. The note with it: dose 0.02 µg/ml. A digest of the protocol: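 Time-kill with compound combined with vancomycin at synergistic concentrations (from checkerboard FIC) against S. aureus; CFU followed up to 8 h and at 24 h.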

For data set [4], the system named is Staphylococcus aureus. Description: Induction of membrane permeabilization in Staphylococcus aureus ATCC 29213 at 1 to 8 times MIC measured after 80 mins by PI staining based analysis relative to control. The class given is functional. The following applies: 1.333 h. A digest of the protocol:
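PI permeabilization of S. aureus at 1×, 2×, 4×, 8× MIC followed over time up to 80 min; vancomycin 4× and 8× MIC as drug control; untreated blank; percentage permeabilization.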

Data set [5] has as its system Staphylococcus aureus. Description: Bactericidal activity against methicillin-resistant Staphylococcus aureus ATCC 15187 assessed as reduction in bacterial count at 4 times MIC measured for 2 hrs by time-kill assay. The class given is functional, organism-based.
The subject of data set [6] is Staphylococcus aureus. In words: Bacteriostatic activity against Staphylococcus aureus ATCC 29213 assessed as reduction in bacterial count at MIC incubated for 2 to 24 hrs by time-kill assay. Type of data set: functional. The note with it: time 2-24 hrs.

SMILES strings stand for the structures. Calls of active or inactive are those of the source. The calls are words filed in the database; no cut-off is given here.

`CCCc1nn(C)c2c(Nc3ccc(O)cc3)nc(-c3ccc([N+](=O)[O-])o3)nc12` gave a Cmax in data set [1] of 2010 ng/mL. In addition, the results for the Activity result in data set [2], in data set [4] and in data set [6] were “Non-toxic”, 60% and <3 log10CFU, respectively. Besides, the outcome in data set [3] was inactive. In addition, the result in data set [5] was Active.
